Measured values from ChEMBL document CHEMBL3352055, “Synthesis and structure-activity relationship studies of small molecule disruptors of EWS-FLI1 interactions in Ewing's sarcoma” (J Med Chem, 2014).
pIC50, pKd: −log10 of the molar value. Calls of active or inactive are those of the source. The calls are words filed in the database; no cut-off is given here.

How the values were obtained:
[1] = Growth inhibition of human PANC1 cells after 3 days by WST1 assay; format: cell-based, PANC-1
Outline: (§1)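 Cells plated at 5000–15000 per well in colorless medium. TC32 and TC71 grown in RPMI with 10% FBS and 1% HEPES; PANC1 in DMEM with 10% FBS. Compounds or DMSO vehicle added the day after plating. Viable cells measured by MTT or WST-1 after 3 days. GI50 from nonlinear regression.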

[2] = Growth inhibition of human TC32 cells harboring EWS-FLI1 fusion protein after 3 days by WST1 assay; format: functional; details: TC-32, 72 h; outline: as §1
[3] = Growth inhibition of human TC71 cells harboring EWS-FLI1 fusion protein after 3 days by WST1 assay; format: functional; details: TC-71, 72 h; outline: as §1
[4] = molecular target: Friend leukemia integration 1 transcription factor (Proto-oncogene Fli-1)/RNA-binding protein EWS (Homo sapiens) (UniProt Q01844+Q01543); experiment: (§2) Inhibition of transcriptional activity of full-length EWS-FLI1 (unknown origin) expressed in COS7 cells by NR0B1-luciferase reporter gene assay; format: cell-based; details: COS-7
Outline: (§3)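 COS7 cells transiently co-transfected with an NR0B1 luciferase reporter carrying EWS-FLI1 binding sites plus full-length EWS-FLI1 or empty pCI-neo vector. Treated 1.5 h after transfection with 0.05–15 μM compound or DMSO. Luciferase read 20 h later, quadruplicate wells, mean ± SD. IC50 from sigmoidal dose–response fit.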

[5] = molecular target: T1, Friend leukemia integration 1 transcription factor (Proto-oncogene Fli-1)/RNA-binding protein EWS (Homo sapiens, UniProt Q01543+Q01844); experiment: Binding affinity to purified recombinant EWS-FLI1 (unknown origin) after 1 hr by colorimetric phosphatase assay; format: protein assay
T1 sequence (Q01844 whole entry): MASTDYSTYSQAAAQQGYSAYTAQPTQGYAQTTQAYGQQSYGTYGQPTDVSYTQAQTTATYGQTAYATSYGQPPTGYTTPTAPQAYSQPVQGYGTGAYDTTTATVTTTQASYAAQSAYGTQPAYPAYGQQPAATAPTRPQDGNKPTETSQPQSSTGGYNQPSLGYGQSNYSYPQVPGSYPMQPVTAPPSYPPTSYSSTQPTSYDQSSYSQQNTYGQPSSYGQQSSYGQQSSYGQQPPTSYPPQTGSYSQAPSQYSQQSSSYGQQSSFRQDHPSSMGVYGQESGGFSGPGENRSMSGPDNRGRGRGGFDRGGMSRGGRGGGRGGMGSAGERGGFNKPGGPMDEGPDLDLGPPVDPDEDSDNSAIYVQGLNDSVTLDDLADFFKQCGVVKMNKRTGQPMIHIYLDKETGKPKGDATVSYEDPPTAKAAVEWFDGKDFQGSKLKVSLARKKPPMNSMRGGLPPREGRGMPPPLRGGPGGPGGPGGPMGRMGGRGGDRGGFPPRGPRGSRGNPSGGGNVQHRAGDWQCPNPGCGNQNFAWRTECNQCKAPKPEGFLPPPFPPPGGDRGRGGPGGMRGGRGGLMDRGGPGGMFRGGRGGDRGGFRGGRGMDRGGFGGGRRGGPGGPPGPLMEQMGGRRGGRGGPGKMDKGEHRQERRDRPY
T1 sequence (Q01543 whole entry): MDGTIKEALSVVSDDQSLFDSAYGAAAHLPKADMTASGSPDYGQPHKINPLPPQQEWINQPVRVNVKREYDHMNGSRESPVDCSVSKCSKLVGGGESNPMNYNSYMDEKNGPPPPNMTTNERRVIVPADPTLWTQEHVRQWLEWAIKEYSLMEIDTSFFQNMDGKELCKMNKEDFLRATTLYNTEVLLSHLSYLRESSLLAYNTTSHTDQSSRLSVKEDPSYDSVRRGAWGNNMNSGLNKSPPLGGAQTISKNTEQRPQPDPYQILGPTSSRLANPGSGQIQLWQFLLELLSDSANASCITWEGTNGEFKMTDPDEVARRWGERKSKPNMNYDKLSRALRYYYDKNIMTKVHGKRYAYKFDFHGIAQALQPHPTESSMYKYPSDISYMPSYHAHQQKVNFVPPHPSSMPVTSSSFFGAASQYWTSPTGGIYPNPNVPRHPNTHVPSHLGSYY
Outline: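 His-tagged EWS-FLI1 expressed in BL21 (1 mM IPTG, 2 h at 27 °C) and purified from inclusion bodies by Ni column with on-column refolding. Plates coated overnight with 20 nM protein and blocked with 4% BSA for 1 h at RT. Biotin conjugate (1–100 μM) incubated 1 h, then HRP-streptavidin 1:5000 for 1 h at RT. Phosphatase substrate read at 405 nm. BSA-coated wells used as control. Kd taken from the saturation curve.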

[6] = Cytotoxicity against african green monkey COS7 cells after 48 hrs by WST1 assay; format: cell-based; details: chlorocebus aethiops, cos-7, 48 h
Outline: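 COS7 cells (monkey kidney, lacking EWS-FLI1) grown in DMEM with 10% FBS. Compound exposure for 48 h, with viability read by WST proliferation assay.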

[7] = molecular target: T1, Friend leukemia integration 1 transcription factor (Proto-oncogene Fli-1)/RNA-binding protein EWS; experiment: as §2; format: cell-based, COS-7; outline: as §3

`COc1ccc(C(=O)CC2(O)C(=O)Nc3c(Cl)ccc(Cl)c32)c(OC)c1` (stereo not given) gave a GI50 at 72 h [1] of over 10 µM, a GI50 [2] of 2.6 µM and a GI50 [3] of 2.8 µM. The “inhibition activity (qualitative call)” value [4] was “Active”.

Compound `O=C(CC1(O)C(=O)Nc2c(Cl)ccc(Cl)c21)c1ccc(I)cc1` (stereo not given) has a GI50 at 72 h [1] of over 10 µM, a GI50 [2] of over 10 µM and a GI50 [3] of over 10 µM.

`COc1ccc(C(=O)CC2(O)C(=O)N(C)c3c(Cl)ccc(Cl)c32)cc1` (stereo not given) gave a GI50 at 72 h [1] of over 10 µM, a GI50 [2] of 2.2 µM and a GI50 [3] of over 10 µM. The “inhibition activity (qualitative call)” value [4] was “Active”.

Compound `COc1ccc(C(=O)CC2(O)C(=O)N(c3ccccc3)c3c(Cl)ccc(Cl)c32)cc1` (stereo not given) has a GI50 at 72 h [1] of over 10 µM, a GI50 [2] of over 10 µM and a GI50 [3] of over 10 µM.

`O=C(CC1(O)C(=O)Nc2c(Cl)ccc(Cl)c21)c1ccc(C(F)(F)F)cc1` (stereo not given) showed a GI50 at 72 h [1] of 11 µM, a GI50 [2] of 2.9 µM and a GI50 [3] of 6.9 µM.

In the case of `CN(C(=O)CCCCCNC(=O)CCCC[C@H]1SCC2NC(=O)NC21)c1ccc(C(=O)CC2(O)C(=O)Nc3c(Cl)ccc(Cl)c32)cc1` (stereo not given in full), the pKd [5] was 5.32.

With `CCOc1ccc(C(=O)CC2(O)C(=O)Nc3c(Cl)ccc(Cl)c32)cc1` (stereo not given) the GI50 at 72 h [1] was over 10 µM, the GI50 [2] was 2.7 µM and the GI50 [3] was 3.57 µM. The “inhibition activity (qualitative call)” value [4] was “Active”.

With `COc1ccc(C(=O)CC2(O)C(=O)Nc3c(F)ccc(F)c32)cc1` (stereo not given) the GI50 at 72 h [1] was over 10 µM, the GI50 [2] was over 10 µM and the GI50 [3] was over 10 µM.

With `COc1ccc(C(=O)CC2(O)C(=O)Nc3cc(Cl)c(Cl)cc32)cc1` (stereo not given) the GI50 at 72 h [1] was over 10 µM, the GI50 [2] was over 10 µM and the GI50 [3] was over 10 µM.

In the case of `O=C(CC1(O)C(=O)Nc2c(Cl)ccc(Cl)c21)c1ccc(Oc2ccccc2)cc1` (stereo not given), the GI50 at 72 h [1] was over 10 µM, the GI50 [2] was over 10 µM and the GI50 [3] was over 10 µM.

`COc1ccccc1C(=O)CC1(O)C(=O)Nc2c(Cl)ccc(Cl)c21` (stereo not given) gave a GI50 at 72 h [1] of over 10 µM, a GI50 [2] of over 10 µM and a GI50 [3] of over 10 µM. The “inhibition activity (qualitative call)” value [4] was “inactive”.

Work on `COc1ccc(C(=O)CC2(O)C(=O)Nc3c(Cl)cccc32)cc1` (stereo not given) yielded a GI50 at 72 h [1] of over 10 µM, a GI50 [2] of over 10 µM and a GI50 [3] of over 10 µM.

With `CC(C)Oc1ccc(C(=O)CC2(O)C(=O)Nc3c(Cl)ccc(Cl)c32)cc1` (stereo not given) the GI50 at 72 h [1] was over 10 µM, the GI50 [2] was over 10 µM and the GI50 [3] was over 10 µM.

`COc1ccc(C(=O)CC2(OC)C(=O)N(C)c3c(Cl)ccc(Cl)c32)cc1` (stereo not given) showed a GI50 at 72 h [1] of over 10 µM, a GI50 [2] of over 10 µM and a GI50 [3] of over 10 µM. For the same compound, the “inhibition activity (qualitative call)” value [4] was “Active”.

Compound `N#Cc1ccc(C(=O)CC2(O)C(=O)Nc3c(Cl)ccc(Cl)c32)cc1` (stereo not given) has a GI50 at 72 h [1] of over 10 µM, a GI50 [2] of over 10 µM and a GI50 [3] of over 10 µM.

With `COc1cccc(C(=O)CC2(O)C(=O)Nc3c(Cl)ccc(Cl)c32)c1OC` (stereo not given) the GI50 at 72 h [1] was over 10 µM, the GI50 [2] was over 10 µM and the GI50 [3] was over 10 µM.

`COc1ccc(C(=O)CC2(O)C(=O)Nc3cccc(Cl)c32)cc1` (stereo not given) showed a GI50 at 72 h [1] of over 10 µM, a GI50 [2] of over 10 µM and a GI50 [3] of over 10 µM.

Compound `COc1cccc(C(=O)CC2(O)C(=O)Nc3c(Cl)ccc(Cl)c32)c1` (stereo not given) has a GI50 at 72 h [1] of over 10 µM, a GI50 [2] of over 10 µM and a GI50 [3] of over 10 µM.

Work on `COc1ccc(C(=O)CC2(O)C(=O)Nc3c(Cl)ccc(Cl)c32)c(OC)c1OC` (stereo not given) yielded a GI50 at 72 h [1] of over 10 µM, a GI50 [2] of 2.7 µM and a GI50 [3] of 4.4 µM.

Work on `COc1ccc(C(=O)CC2(O)C(=O)Nc3ccc(Cl)cc32)cc1` (stereo not given) yielded a GI50 at 72 h [1] of over 10 µM, a GI50 [2] of over 10 µM and a GI50 [3] of over 10 µM.

With `COc1ccc(C(=O)CC2(O)C(=O)Nc3c(Cl)ccc(Cl)c32)cc1` (stereo not given) the GI50 at 72 h [1] was over 10 µM, the GI50 [2] was 0.94 µM and the GI50 [3] was 0.92 µM. For the same compound, the Activity [6] was “Non-toxic”, the “inhibition activity (qualitative call)” value [4] was “Dose-dependent effect” and the pIC50 [7] was 6.46.

With `Cc1ccc(C(=O)CC2(O)C(=O)Nc3c(Cl)ccc(Cl)c32)cc1` (stereo not given) the GI50 at 72 h [1] was over 10 µM, the GI50 [2] was over 10 µM and the GI50 [3] was over 10 µM.

`Nc1ccc(C(=O)CC2(O)C(=O)Nc3c(Cl)ccc(Cl)c32)cc1` (stereo not given) showed a GI50 at 72 h [1] of over 10 µM, a GI50 [2] of over 10 µM and a GI50 [3] of over 10 µM.

In the case of `COc1cc(OC)cc(C(=O)CC2(O)C(=O)Nc3c(Cl)ccc(Cl)c32)c1` (stereo not given), the GI50 at 72 h [1] was over 10 µM, the GI50 [2] was 9 µM and the GI50 [3] was over 10 µM.

Compound `O=C(CC1(O)C(=O)Nc2c(Cl)ccc(Cl)c21)c1ccc(F)cc1` (stereo not given) has a GI50 at 72 h [1] of over 10 µM, a GI50 [2] of over 10 µM and a GI50 [3] of over 10 µM.

Work on `COc1ccc(C(=O)CC2(OC)C(=O)Nc3c(Cl)ccc(Cl)c32)cc1` (stereo not given) yielded a GI50 at 72 h [1] of over 10 µM, a GI50 [2] of over 10 µM and a GI50 [3] of over 10 µM. The “inhibition activity (qualitative call)” value [4] was “inactive”.

Work on `COc1ccc(C(=O)CC2(O)C(=O)Nc3c(C)ccc(C)c32)cc1` (stereo not given) yielded a GI50 at 72 h [1] of over 10 µM, a GI50 [2] of over 10 µM and a GI50 [3] of over 10 µM.

`COc1ccc(C(=O)CC2(O)C(=O)Nc3ccccc32)cc1` (stereo not given) gave a GI50 at 72 h [1] of over 10 µM, a GI50 [2] of over 10 µM and a GI50 [3] of over 10 µM.

Compound `COc1ccc(C(=O)CC2(O)C(=O)Nc3c(OC)ccc(OC)c32)cc1` (stereo not given) has a GI50 at 72 h [1] of over 10 µM, a GI50 [2] of 1 µM and a GI50 [3] of 0.94 µM. It also gave a pIC50 [7] of 6.11.

Compound `CN(C)c1ccc(C(=O)CC2(O)C(=O)Nc3c(Cl)ccc(Cl)c32)cc1` (stereo not given) has a GI50 at 72 h [1] of over 10 µM, a GI50 [2] of 0.26 µM and a GI50 [3] of 0.4 µM. For the same compound, the pIC50 [7] was 6.82.

In the case of `CNc1ccc(C(=O)CC2(O)C(=O)Nc3c(Cl)ccc(Cl)c32)cc1` (stereo not given), the GI50 at 72 h [1] was over 10 µM, the GI50 [2] was 0.34 µM and the GI50 [3] was 0.39 µM. It also gave a pIC50 [7] of 6.74.

Compound `CSc1ccc(C(=O)CC2(O)C(=O)Nc3c(Cl)ccc(Cl)c32)cc1` (stereo not given) has a GI50 at 72 h [1] of over 10 µM, a GI50 [2] of 0.98 µM and a GI50 [3] of 0.91 µM. For the same compound, the pIC50 [7] was 6.48.

In the case of `O=C(CC1(O)C(=O)Nc2c(Cl)ccc(Cl)c21)c1ccccc1` (stereo not given), the GI50 at 72 h [1] was over 10 µM, the GI50 [2] was over 10 µM and the GI50 [3] was over 10 µM.
